Experimental findings from ChEMBL document CHEMBL3351943, “Binding modes of reverse fosmidomycin analogs toward the antimalarial target IspC” (J Med Chem, 2014) are described below.

What is called IC50 is the point on the concentration scale where inhibition reaches its midpoint.

Test [1] can be described thus: Inhibition of Plasmodium falciparum IspC using 1-deoxy-D-xylulose 5-phosphate as substrate by photometric analysis. In outline:
(§1)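 Photometric enzyme assay run per an earlier method. IC50 was fitted by nonlinear regression from eight or more data points. Generally two or three independent determinations were made.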

The target in test [2] is T1, 1-deoxy-D-xylulose 5-phosphate reductoisomerase (Escherichia coli K-12, UniProt P45568).
T1 sequence (P45568 whole entry): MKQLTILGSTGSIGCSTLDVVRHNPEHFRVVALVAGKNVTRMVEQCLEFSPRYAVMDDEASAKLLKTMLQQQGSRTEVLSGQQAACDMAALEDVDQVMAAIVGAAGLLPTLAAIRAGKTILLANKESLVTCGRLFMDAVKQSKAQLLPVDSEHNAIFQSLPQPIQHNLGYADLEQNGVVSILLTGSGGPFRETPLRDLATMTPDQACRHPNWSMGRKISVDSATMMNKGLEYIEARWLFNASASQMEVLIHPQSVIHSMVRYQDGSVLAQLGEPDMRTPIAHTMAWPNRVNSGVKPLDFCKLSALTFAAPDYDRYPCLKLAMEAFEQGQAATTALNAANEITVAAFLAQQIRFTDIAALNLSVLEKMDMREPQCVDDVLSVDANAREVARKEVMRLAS
The test can be described thus: Inhibition of Escherichia coli M15 recombinant IspC using 1-deoxy-D-xylulose 5-phosphate as substrate by photometric analysis. The essentials:
as §1

In test [3] the target is T2, 1-deoxy-D-xylulose 5-phosphate reductoisomerase (Mycobacterium tuberculosis, UniProt P9WNS1).
T2 sequence (P9WNS1 whole entry): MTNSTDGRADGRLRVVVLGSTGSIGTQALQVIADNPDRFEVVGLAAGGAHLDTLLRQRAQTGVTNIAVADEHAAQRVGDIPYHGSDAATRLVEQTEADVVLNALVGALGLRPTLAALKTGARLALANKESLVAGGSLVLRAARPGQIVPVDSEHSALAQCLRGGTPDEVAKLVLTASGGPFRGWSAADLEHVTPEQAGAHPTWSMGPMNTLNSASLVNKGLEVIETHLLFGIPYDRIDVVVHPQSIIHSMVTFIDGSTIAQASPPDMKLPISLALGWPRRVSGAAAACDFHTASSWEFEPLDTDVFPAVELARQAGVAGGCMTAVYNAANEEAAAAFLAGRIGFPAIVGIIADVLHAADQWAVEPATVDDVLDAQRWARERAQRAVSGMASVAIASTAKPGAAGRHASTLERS
Kind of test: Inhibition of Mycobacterium tuberculosis IspC using 1-deoxy-D-xylulose 5-phosphate as substrate by photometric analysis.

Test [4] has as its system Plasmodium falciparum. The test can be described thus: Antimicrobial activity against chloroquine-resistant Plasmodium falciparum Dd2 assessed as growth inhibition after 3 days by HRP2-based ELISA. Conditions: Dd2, 72 h. The class given is functional. The essentials: (§2)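 Parasite growth followed by ELISA for P. falciparum histidine-rich protein 2; values are the mean of two duplicate determinations.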

Test [5] deals with Plasmodium falciparum. Kind of test: Antimicrobial activity against chloroquine-sensitive Plasmodium falciparum 3D7 assessed as growth inhibition after 3 days by HRP2-based ELISA. The test is classed as functional, organism-based. Particulars: 3D7, 72 h. The essentials: as §2
In general terms: ELISA stands for enzyme-linked immunosorbent assay.

The subject of test [6] is Plasmodium falciparum. Kind of test: Antimicrobial activity against multidrug-resistant Plasmodium falciparum FCR3 assessed as growth inhibition after 3 days by HRP2-based ELISA. The test is classed as functional, organism-based. Particulars: FCR3, 72 h. The essentials: as §2

As for `COc1ccc(C(CCC(=O)NO)P(=O)(O)O)cc1OC` (stereo unspecified), the IC50 in test [1] was 0.13 µM; in test [2], 1.5 µM; in test [3] it was 163 µM; in test [4], 8.1 µM; in test [5], 6.8 µM.

On to `Cc1ccc(C(CCC(=O)N(C)O)P(=O)(O)O)cc1` (stereo unspecified), for which the IC50 in test [6] worked out at 0.38 µM; in test [1], 0.01 µM; in test [2], 0.29 µM; in test [4] it was 0.25 µM; in test [5], 0.21 µM.

In the case of `CN(O)C(=O)CCC(NC(=O)c1ccccc1)P(=O)(O)O` (stereo unspecified), the IC50 in test [1] was 9.1 µM; in test [2], 11 µM; in test [3], 238 µM; in test [5], above 50 µM.

Take `COc1ccc(C(CCC(=O)N(C)O)P(=O)(O)O)cc1OC` (stereo unspecified): the IC50 in test [1] was determined as 0.06 µM; in test [2], 0.32 µM; in test [3], 29 µM; in test [4], 1.2 µM; in test [5], 0.29 µM.

For `Cc1ccc(C(CCC(=O)NO)P(=O)(O)O)cc1` (stereo unspecified), the IC50 in test [1] was determined as 0.19 µM; in test [2], 0.7 µM; in test [3] it was 11 µM; in test [4], 2.8 µM; in test [5], 2.6 µM.

As to `O=P(O)(O)CCC(c1cccc2ccccc12)P(=O)(O)O` (stereo unspecified), the IC50 was above 300 µM in test [1], above 500 µM in test [2], above 500 µM in test [3] and above 50 µM in test [5].

In the case of `COc1ccc(C(OCC(=O)N(C)O)P(=O)(O)O)cc1` (stereo unspecified), the IC50 in test [6] stood at 0.41 µM; in test [1] it was 0.05 µM; in test [2] it was 0.45 µM; in test [3], 2.8 µM; in test [4], 1.1 µM; in test [5], 0.31 µM.

For `COc1ccc(C(OCC(=O)NO)P(=O)(O)O)cc1` (stereo unspecified), the IC50 is 2.2 µM in test [1], 17 µM in test [2], 352 µM in test [3] and above 50 µM in test [5].

For the compound `COc1ccc(C(CCC(=O)NO)P(=O)(O)O)cc1` (stereo unspecified), the IC50 in test [1] came out at 0.08 µM; in test [2], 0.14 µM; in test [3], 15 µM; in test [4], 3.6 µM; in test [5], 1.7 µM.

Take `O=C(CCC(c1ccccc1)P(=O)(O)O)Nc1ccccc1O` (stereo unspecified): the IC50 was above 300 µM in test [1], above 500 µM in test [2], above 500 µM in test [3] and above 50 µM in test [5].

On to `CN(O)C(=O)CCCC(c1ccccc1)P(=O)(O)O` (stereo unspecified), for which the IC50 in test [1] is 2.1 µM; in test [2], 4.3 µM; in test [3], 429 µM; in test [5], above 50 µM.

For `O=C(CCC(NC(=O)c1ccccc1)P(=O)(O)O)NO` (stereo unspecified), the IC50 in test [1] is above 1000 µM; in test [2], 741 µM; in test [3], above 1000 µM; in test [5], above 50 µM.

`COc1ccc(C(CCC(=O)N(C)O)P(=O)(O)O)cc1` (stereo unspecified): the IC50 is 0.57 µM in test [6]; 0.02 µM in test [1]; 0.07 µM in test [2]; 2 µM in test [3]; 0.3 µM in test [4]; 0.1 µM in test [5].
